Assay outcomes as filed in PubChem BioAssay.
Diaphorase inh: diaphorase inhibition or chemical oxidation counter-screen | diaphorase resazurin-to-resorufin fluorescence, NADH, 16 min; bacterial (C. kluyveri) enzyme, not human | inhibition, % at 20 µM | actives 0.69% (n = 190,000) | AID 1217;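 active = primary screen inhibition at 20 µM above a set limit, cut at about 50% in these data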;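 also: plate controls were DMSO with full reaction for no effect and wells lacking NADH for full effect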
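Test system: diaphorase enzyme from Clostridium kluyveri; amount: diaphorase at 0.14 U/mL in enzyme working solution; detection: fluorescence of resorufin formed from resazurin, Ex 544/Em 590 nm; times: reaction incubation of 16 min at room temperature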
PMI act hi M6P: increases human PMI activity with near-saturating mannose 6-phosphate; P34949; coupled PMI enzyme assay, resazurin fluorescence, 20 min; hits give high values; 1 = untreated enzyme, 0 = substrate-free blank; activation factor at 20 µM; actives 0.34% (n = 190,000); AID 1216;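 active = activation factor of 2 or more at 20 µM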
Target sequence (P34949 whole entry, looked up): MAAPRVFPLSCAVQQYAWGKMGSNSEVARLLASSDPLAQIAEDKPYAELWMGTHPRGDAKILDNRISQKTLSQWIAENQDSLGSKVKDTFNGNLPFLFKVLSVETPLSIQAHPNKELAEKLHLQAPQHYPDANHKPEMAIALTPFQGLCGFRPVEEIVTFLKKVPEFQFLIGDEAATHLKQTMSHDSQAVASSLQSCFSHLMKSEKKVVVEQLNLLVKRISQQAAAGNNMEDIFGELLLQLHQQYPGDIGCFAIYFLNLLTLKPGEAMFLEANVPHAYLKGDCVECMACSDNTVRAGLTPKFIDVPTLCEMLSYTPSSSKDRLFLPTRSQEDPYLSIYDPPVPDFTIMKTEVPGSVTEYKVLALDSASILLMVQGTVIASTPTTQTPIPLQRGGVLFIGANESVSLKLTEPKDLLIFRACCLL
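test system = human PMI in coupled enzyme assay | medium = HEPES-buffered pH 7.4 with magnesium and detergent | also added = 1.0 mM mannose-6-phosphate substrate with 0.22 mM NADP+ | compound = 20 µM single dose | times = 20 min incubation at room temperature | measured by = resorufin fluorescence (Ex 544/Em 590 nm) from resazurin via diaphorase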
G6PDH counter: inhibits Leuconostoc G6PDH, flagging false hits in G6PDH-based assays | actives 0.12% (n = 200,000) | AID 1020 | inhibition, % at 5 µM | Purified L. mesenteroides G6PDH, diaphorase/resazurin coupled fluorescence, 45 min; in the data active = inhibition above about 50%
Redox H2O2 prof: compounds producing H2O2 with reducing agent – biochemical, NIH compound library profiling, artefact control for MLSCN library redox annotation, primary screen; DTT-dependent redox cycling H2O2, phenol red/HRP absorbance; 100% = 100 µM peroxide control, 0% = buffer; activation, % at 10 µM; actives 0.03% (n = 200,000); AID 878;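 active = activation of at least 50% relative to the plate's high and low controls in the primary single-dose screen; inactive = activation below 50%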;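 also: compound incubated with DTT at 0.8 mM final as the reducing agent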
PMI activator: activators of human phosphomannose isomerase; purified human PMI, coupled resazurin fluorescence, 20 min; hits give high values; 1 = vehicle control, 0 substrate-free wells; AID 1214; activation factor at 20 µM; P34949; actives 0.005% (n = 190,000);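 active = activation factor of 2 or more at 20 µM, relative to plate controls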
Diaph act CS: activates diaphorase or chemically reduces, flagging diaphorase assay artifacts. Diaphorase/resazurin coupled assay, resorufin fluorescence, 16 min; hits give high values; 1 = vehicle wells, 0 = NADH-free wells. activation factor at 20 µM. actives 0.005% (n = 190,000). AID 1229;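 active = diaphorase activity raised at least twofold by the compound at 20 µM; inactive = activation factor below 2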
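Test system: Clostridium kluyveri diaphorase, purified enzyme. Buffer or medium: 50 mM HEPES pH 7.4 buffer plus MgCl2 and Tween 20. Also added: 0.114 mM NADH and 0.1 mM resazurin, final amounts. Dosing: compound 20 µM once, DMSO 1%. Schedule: 16 min enzyme reaction, ambient temperature. Detection: fluorescence of resorufin, 544 nm excitation, 590 nm emission.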
* marks the source's active call; other numbers are inactive results. A selection: hits, their analogues and other compounds. The true share with any hit is near 1.1%.

What do the screens show for `N#CC1=C2SCN(c3ccccc3)CN2C(=O)CC1c1c(Cl)cccc1Cl` (configuration not stated)?
Diaphorase inh: 51*; PMI act hi M6P: 0.8; G6PDH counter: 0; Redox H2O2 prof: -1; PMI activator: 0.7; Diaph act CS: 0.5

What do the screens show for `CCCCCCCCCCCCCCCC[n+]1ccc(/C=N/O)cc1`?
Diaphorase inh: -103; PMI act hi M6P: 1.2; G6PDH counter: -11; Redox H2O2 prof: 0; PMI activator: 1.1; Diaph act CS: 2*

Results for CCCCCCCCCCCCCCCC[n+]1ccc(C(N)=O)cc1 ?
Diaphorase inh: -60; PMI act hi M6P: 1.2; G6PDH counter: -9; Redox H2O2 prof: 0; PMI activator: 0.7; Diaph act CS: 1.6

How did CNc1ccc(Br)cc(C(=O)/C=C/c2cccc(OC)c2)c1=O do in these assays?
Diaphorase inh: 50*; PMI act hi M6P: 1.2; G6PDH counter: 24; Redox H2O2 prof: 1; PMI activator: 1.1; Diaph act CS: 0.5

Results for CN(C1=C(NC(=O)c2ccccc2)C(=O)c2ccccc2C1=O)C1CCS(=O)(=O)C1 (configuration not stated) ?
Diaphorase inh: 59*; PMI act hi M6P: 0.8; G6PDH counter: 34; Redox H2O2 prof: 0; PMI activator: 0.8; Diaph act CS: 0.4

What do the screens show for `NC(=O)C1=C[C@@H](c2ccc(C(F)(F)F)cc2)C[C@@H](OCc2ccc(CO)cc2)O1`?
Diaphorase inh: 52*; PMI act hi M6P: 0.4; G6PDH counter: 14; Redox H2O2 prof: -1; PMI activator: 0.7; Diaph act CS: 0.5

What do the screens show for `COC(=O)c1nnn(-c2nonc2N)c1COc1ccc(C=O)cc1OC`?
Diaphorase inh: 20; PMI act hi M6P: 1; G6PDH counter: 9; Redox H2O2 prof: -1; PMI activator: 1; Diaph act CS: 0.8

How did CCOc1ccc(-n2c(=S)sc3c(=O)[nH]c(SCC(=O)NC(C)CC)nc32)cc1 (configuration not stated) do in these assays?
Diaphorase inh: 32; PMI act hi M6P: 1.1; G6PDH counter: 1; Redox H2O2 prof: 0; PMI activator: 1; Diaph act CS: 0.7

Results for C/C(=N\NC(=O)c1cccc(N/N=C(\C)c2ccco2)c1)c1ccco1 ?
Diaphorase inh: 14; PMI act hi M6P: 0.8; G6PDH counter: -3; Redox H2O2 prof: 0; PMI activator: 1.1; Diaph act CS: 0.9

What do the screens show for `CCCCCCCCCCCCCCCCn1cc[n+](CC(C)=O)c1`?
Diaphorase inh: -201; PMI act hi M6P: 1.1; G6PDH counter: 4; Redox H2O2 prof: 0; PMI activator: 1.1; Diaph act CS: 3*

How did COc1ccccc1CNc1ccc(N2CCCCC2)cc1 do in these assays?
Diaphorase inh: 65*; PMI act hi M6P: 0.4; G6PDH counter: -14; Redox H2O2 prof: 1; PMI activator: 0.3; Diaph act CS: 0.3

Results for CNC(=O)c1[nH]cnc1C(=O)N[C@@H](C)C(=O)OC(C)(C)C ?
Diaphorase inh: 12; PMI act hi M6P: 0.9; G6PDH counter: 11; Redox H2O2 prof: 0; PMI activator: 0.9; Diaph act CS: 0.9

Results for Cc1ccc(NC(=O)CN2C(=O)S/C(=C\c3ccc(-c4cccc(C(=O)O)c4C)o3)C2=O)cc1C ?
Diaphorase inh: 110*; PMI act hi M6P: 1.2; G6PDH counter: 2; Redox H2O2 prof: 0; PMI activator: 1.3; Diaph act CS: -0.1

What do the screens show for `Cc1cc(C)c2c(N)c(C(=O)N3CCN(c4ncccn4)CC3)sc2n1`?
Diaphorase inh: 19; PMI act hi M6P: 2*; G6PDH counter: -27; Redox H2O2 prof: 3; PMI activator: 1.5; Diaph act CS: 0.8

What do the screens show for `CC(=O)N1CCC2(CC1)C/C(=N\NC(=S)Nc1ccc(C)cc1)c1cc(O)ccc1O2`?
Diaphorase inh: 54*; PMI act hi M6P: 0.9; G6PDH counter: 1; Redox H2O2 prof: -2; PMI activator: 0.8; Diaph act CS: 0.5

What do the screens show for `Cc1ccc(/C=C2\SC(=S)N(/N=C/c3cc([N+](=O)[O-])ccc3O)C2=O)o1`?
Diaphorase inh: 63*; PMI act hi M6P: 1.6; G6PDH counter: 12; Redox H2O2 prof: 0; PMI activator: 1.3; Diaph act CS: 0.4

How did CN(C)c1cccc2c(/C=N/O)ccc(N(C)C)c12 do in these assays?
Diaphorase inh: 22; PMI act hi M6P: 0.5; G6PDH counter: 5; Redox H2O2 prof: -1; PMI activator: 0.8; Diaph act CS: 0.8

What do the screens show for `COc1ccc(CCNC(=O)CSc2nnc(NC(C)=O)s2)cc1OC`?
Diaphorase inh: 10; PMI act hi M6P: 1; G6PDH counter: 10; Redox H2O2 prof: -1; PMI activator: 1; Diaph act CS: 0.9

What do the screens show for `CCNc1ccc(Br)cc(C(=O)/C=C/c2ccc3c(c2)OCO3)c1=O`?
Diaphorase inh: 59*; PMI act hi M6P: 1; G6PDH counter: 38; Redox H2O2 prof: -4; PMI activator: 0.8; Diaph act CS: 0.4

What do the screens show for `COC(=O)C1C(=O)C2=C(CC1C)Nc1ccccc1NC2c1cccs1` (configuration not stated)?
Diaphorase inh: 2; PMI act hi M6P: 1; G6PDH counter: -3; Redox H2O2 prof: -1; PMI activator: 0.9; Diaph act CS: 1

How did Oc1cccc(/C=N/NC(=S)Nc2cccnc2)c1O do in these assays?
Diaphorase inh: 60*; PMI act hi M6P: 0.4; G6PDH counter: 51*; PMI activator: 0.4; Diaph act CS: 0.4

Results for Cc1ccc2c(c1)nc(NCCO)n2C ?
Diaphorase inh: 1; PMI act hi M6P: 0.9; G6PDH counter: 4; Redox H2O2 prof: 0; PMI activator: 1; Diaph act CS: 1

How did CS(=O)(=O)C1=NSC2=NC(=O)/C(=C\c3cccn3-c3ccc(Cl)cc3)C(=N)N21 do in these assays?
Diaphorase inh: 51*; PMI act hi M6P: 1.1; G6PDH counter: -1; Redox H2O2 prof: 0; PMI activator: 1.1; Diaph act CS: 0.5

Results for COc1ccccc1CNCc1cccc(Oc2ccccc2)c1 ?
Diaphorase inh: 13; PMI act hi M6P: 1; G6PDH counter: 12; Redox H2O2 prof: -1; PMI activator: 0.9; Diaph act CS: 0.9

What do the screens show for `CCOc1ccc(-c2csc(/C(C#N)=C\c3ccc(O)c([N+](=O)[O-])c3)n2)cc1`?
Diaphorase inh: 87*; PMI act hi M6P: 0.8; G6PDH counter: 12; Redox H2O2 prof: 0; PMI activator: 0.7; Diaph act CS: 0.1

What do the screens show for `COc1c(C)cc(Br)cc1C(=O)Nc1ccc(S(N)(=O)=O)cc1`?
Diaphorase inh: 2; PMI act hi M6P: 1; G6PDH counter: 1; Redox H2O2 prof: 0; PMI activator: 1.2; Diaph act CS: 1
